Measured values published in ChEMBL document CHEMBL1149859, “Proteasome inhibition by peptide-semicarbazones” (Bioorg Med Chem, 2008).
The source made the active and inactive calls. No cut-off for these calls is given here.

How the values were obtained:
A549 = assay: Inhibition of TNF-alpha-induced NF-kappaB transcriptional activation in human A549 cells by SEAP reporter gene assay; assay type: functional, cell-based
In short: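 A549 cells stably transfected with a pNF-κB-SEAP reporter, seeded at 2 × 10^4/well and attached overnight. Preincubated 5 h with compound at 100, 30, 10, 3, 1, 0.3, 0.1 and 0 µM, then stimulated with 10 ng/ml TNF-α for 22 h. Supernatant SEAP read by chemiluminescence; viability checked in parallel with CellTiter-Blue.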

[1] = Inhibition of human 20S proteasome by fluorescence spectroscopy
In short: (§1)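 20S proteasome (1.3 µg) activated in 25 mM Hepes pH 7.5, 0.5 mM EDTA, 0.033% SDS for 10 min at room temperature. Added to compound in DMSO with 75 µM Suc-LLVY-AMC. AMC release followed 20 min at 30 °C (ex 360, em 465 nm) as RFU/min. IC50 from eight concentrations, triplicates on one day.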

PBMC = assay: Antiproliferative activity against human peripheral blood mononuclear cells after 48 hrs by ELISA; assay type: cell-based
In short: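 Human PBMC isolated by density gradient, 100,000–200,000 cells/well in RPMI 1640 with 10% heat-inactivated FBS. Stimulated with 20 µg/ml PHA-L and exposed to compound at 0.4–50 µM for 48 h at 37 °C, 5% CO2. BrdU (10 µM) added for a further 4 h. Cells fixed and DNA denatured; incorporated BrdU detected with anti-BrdU-POD.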

[2] = Inhibition of chymotrypsin-like site of human 20S proteasome; in short: as §1
[3] = Inhibition of peptidylglutamyl peptide hydrolyzing site of human 20S proteasome
In short: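 Peptidylglutamyl-peptide hydrolysing activity of SDS-activated 20S proteasome (1.3 µg; 25 mM Hepes pH 7.5, 0.5 mM EDTA, 0.033% SDS, 10 min preincubation at room temperature). Substrate was 75 µM Z-LLE-βNA with compound in DMSO. Fluorescence followed 20 min at 30 °C as RFU/min. IC50 from eight concentrations, triplicates on one day.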

Structure (SMILES)	IC50 [1]	EC50 (A549)	IC50 [2]	IC50 [3]	Activity (A549)	IC50 (PBMC)
O=C1CN(/N=C/[C@@H](Cc2ccccc2)NC(=O)[C@H](Cc2c[nH]c3ccccc23)NC(=O)[C@H](Cc2c[nH]c3ccccc23)NC(=O)OCc2ccccc2)C(=O)N1	400 nM	800 nM				
O=C1CN(/N=C/[C@H](Cc2ccccc2)NC(=O)[C@H](Cc2c[nH]c3ccccc23)NC(=O)[C@H](Cc2c[nH]c3ccccc23)NC(=O)OCc2ccccc2)C(=O)N1	200 nM	400 nM	200 nM	1200 nM		700 nM
O=C1CN(/N=C/[C@H](Cc2ccccc2)NC(=O)[C@H](Cc2c[nH]c3ccccc23)NC(=O)[C@H](Cc2c[nH]c3ccccc23)NC(=O)OCc2ccncc2)C(=O)N1	1600 nM	4900 nM				
O=C1CN(/N=C/[C@H](Cc2c[nH]c3ccccc23)NC(=O)[C@H](Cc2c[nH]c3ccccc23)NC(=O)[C@H](Cc2c[nH]c3ccccc23)NC(=O)OCc2ccccc2)C(=O)N1	1100 nM	3000 nM				

Further compounds by falling IC50 [1], results first:

IC50 [1]	EC50 (A549)	IC50 [2]	IC50 [3]	Structure (SMILES)	Activity (A549)	IC50 (PBMC)
200 nM	5800 nM			NC(=O)N/N=C/[C@H](Cc1ccccc1)NC(=O)[C@H](Cc1c[nH]c2ccccc12)NC(=O)[C@H](Cc1c[nH]c2ccccc12)NC(=O)OCc1ccccc1		
100 nM				O=C1CN(/N=C/[C@H](Cc2ccccc2)NC(=O)[C@H](Cc2c[nH]c3ccccc23)NC(=O)[C@H](Cc2c[nH]c3ccccc23)NC(=O)CCCCC2SCC3NC(=O)NC32)C(=O)N1 (stereo partly drawn)	inactive	29000 nM
100 nM	8700 nM			O=C1CN(/N=C/[C@H](Cc2ccccc2)NC(=O)[C@H](Cc2c[nH]c3ccccc23)NC(=O)[C@H](Cc2c[nH]c3ccccc23)NC(=O)CCc2ccc(O)cc2)C(=O)N1		
100 nM	1800 nM	100 nM	3700 nM	NC(=O)N/N=C/[C@H](Cc1c[nH]c2ccccc12)NC(=O)[C@H](Cc1c[nH]c2ccccc12)NC(=O)[C@H](Cc1c[nH]c2ccccc12)NC(=O)OCc1ccccc1		1400 nM
